Assay results reported in ChEMBL document CHEMBL1149191, “Novel pyridazino[4,3-b]indoles with dual inhibitory activity against Mycobacterium tuberculosis and monoamine oxidase” (J Med Chem, 2004).
Values after ≈ are worked out from the molar mass of the structure shown.

Columns and labels:
[1] = tested on: Mycobacterium tuberculosis; test: In vitro inhibition of Mycobacterium tuberculosis H37Rv, determined at 20 ug/mL; assay type: functional
In short: (§1)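 M. tuberculosis H37Rv (Pasteur) grown twice for 1 week each in Dubos broth at 37 °C, washed, then filtered to remove clumps. 25 × 10⁴ CFU per well in RPMI 1640 with 5 mM HEPES, 2 mM L-glutamine and 2% FBS. Compound added from DMSO stock; 5,6-[³H]-uracil added at 24 h, then 18 h at 37 °C.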

[2] = tested on: Mycobacterium tuberculosis; test: In vitro inhibition of Mycobacterium tuberculosis H37Rv, determined at 2 ug/mL; assay type: functional; in short: as §1
[3] = target: T1, Amine oxidase [flavin-containing] A (Rattus norvegicus, UniProt P21396); test: Inhibition of Monoamine oxidase A from rat liver mitochondria
T1 sequence (P21396 whole entry): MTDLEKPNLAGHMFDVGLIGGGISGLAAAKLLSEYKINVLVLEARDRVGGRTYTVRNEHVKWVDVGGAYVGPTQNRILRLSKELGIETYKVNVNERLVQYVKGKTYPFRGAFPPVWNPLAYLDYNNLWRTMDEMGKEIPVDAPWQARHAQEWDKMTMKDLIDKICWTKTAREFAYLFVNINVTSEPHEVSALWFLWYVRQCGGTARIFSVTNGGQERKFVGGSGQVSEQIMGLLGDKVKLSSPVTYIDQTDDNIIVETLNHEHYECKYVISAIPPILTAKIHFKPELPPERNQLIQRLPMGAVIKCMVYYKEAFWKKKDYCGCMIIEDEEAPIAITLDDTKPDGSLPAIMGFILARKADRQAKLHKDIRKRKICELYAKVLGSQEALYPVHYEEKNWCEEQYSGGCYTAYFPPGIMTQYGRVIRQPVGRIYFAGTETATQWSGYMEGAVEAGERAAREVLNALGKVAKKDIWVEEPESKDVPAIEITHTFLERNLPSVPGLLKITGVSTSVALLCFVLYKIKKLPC
In short: (§2)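 Rat liver mitochondria from differential centrifugation, in 50 mM phosphate buffer pH 7.4. Preincubated with inhibitor (10⁻⁸–10⁻³ or 10⁻⁴ M) for 60 min at 37 °C. MAO-A activity measured radiometrically as ¹⁴C-aldehyde formed from 0.1 mM [¹⁴C]-5-hydroxytryptamine creatinine sulfate; IC50 reported.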

[4] = tested on: Mycobacterium tuberculosis; test: In vitro inhibition of Mycobacterium tuberculosis H37Rv, determined at 0.2 ug/mL; assay type: functional; in short: as §1
[5] = tested on: Mycobacterium tuberculosis; test: Minimal inhibitory activity of compound against Mycobacterium tuberculosis H37Rv; assay type: functional
In short: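 Same H37Rv [³H]-uracil incorporation assay: compound at final 20, 2.0 and 0.2 μg/mL, 24 h, then 1 μCi 5,6-[³H]-uracil for 18 h at 37 °C, harvested on filters, scintillation counted, triplicate. MIC50 is the concentration giving 50% reduction in cpm versus drug-free plate at the same bacterial dilution.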

[6] = target: T2, Amine oxidase [flavin-containing] B (Rattus norvegicus, UniProt P19643); test: Inhibition of Monoamine oxidase B from rat liver mitochondria
T2 sequence (P19643 whole entry): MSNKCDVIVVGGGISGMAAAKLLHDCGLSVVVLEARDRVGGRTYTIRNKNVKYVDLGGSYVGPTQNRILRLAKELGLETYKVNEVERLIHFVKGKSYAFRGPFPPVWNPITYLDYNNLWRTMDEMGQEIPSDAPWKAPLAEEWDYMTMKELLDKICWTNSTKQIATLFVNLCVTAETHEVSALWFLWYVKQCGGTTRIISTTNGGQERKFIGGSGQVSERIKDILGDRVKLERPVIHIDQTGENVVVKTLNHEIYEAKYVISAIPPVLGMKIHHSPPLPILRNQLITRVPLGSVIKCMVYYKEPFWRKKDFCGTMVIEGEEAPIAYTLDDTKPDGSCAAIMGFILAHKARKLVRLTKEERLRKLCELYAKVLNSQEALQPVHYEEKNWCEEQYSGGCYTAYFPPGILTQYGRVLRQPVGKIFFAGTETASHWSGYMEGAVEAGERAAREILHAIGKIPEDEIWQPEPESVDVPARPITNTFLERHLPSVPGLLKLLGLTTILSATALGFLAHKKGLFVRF
In short: (§3)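 Rat liver mitochondria from differential centrifugation, in 50 mM phosphate buffer pH 7.4. Preincubated with inhibitor (10⁻⁸–10⁻³ or 10⁻⁴ M) for 60 min at 37 °C. MAO-B activity measured radiometrically as ¹⁴C-aldehyde formed from 10 μM [¹⁴C]-phenylethylamine; IC50 reported.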

[7] = target: T1, Amine oxidase [flavin-containing] A; test: Inhibitory activity of compound against Monoamine oxidase A isolated from rat liver mitochondria using [14C]5-HT creatinine sulfate; NI denotes no inhibition at 1000 uM; in short: as §2
[8] = target: T2, Amine oxidase [flavin-containing] B; test: Inhibitory activity against Monoamine oxidase B isolated from rat liver mitochondria using [14C]phenylethylamine; NI denotes no inhibition at 1000 uM; in short: as §3

Compound | inhibition at 20 µg/mL [1] | inhibition at 2 µg/mL [2] | IC50 [3] | inhibition at 0.2 µg/mL [4] | MIC50 [5] | IC50 [6] | IC50 [7] | IC50 [8]
CC(C)c1ccc(-c2c3nc4ccccc4c-3n[nH]c2N)cc1 | 61.9% | 32.9% | > 1000 µM | 8.7% | 12.6 µg/mL (≈ 41.8 µM) | > 1000 µM | – | –
CC(C)c1ccc(-c2c(N)nnc3c4ccccc4n(C)c23)cc1 | 88% | 63.6% | 14.1 µM | 21.3% | 1.42 µg/mL (≈ 4.49 µM) | 316 µM | – | –
CC(=O)N(C(C)=O)c1nnc2c3ccccc3n(C)c2c1-c1ccccc1 | 0% | – | – | – | – | – | – | –
Cn1c2ccccc2c2nnc(N)c(-c3ccccc3)c21 | 40.2% | 25.5% | 28.2 µM | 2.3% | – | ~1000 µM | – | –
CC(C)c1ccc(-c2c(N)nnc3c4cc(Br)ccc4n(C)c23)cc1 | 60.7% | 0% | – | 0% | 17.1 µg/mL (≈ 43.3 µM) | – | – | –
Nc1[nH]nc2c3ccccc3nc-2c1-c1cccc(Br)c1 | 32% | 0% | – | 0% | – | – | – | –
CC(C)c1ccc(-c2c3nc4ccc(Br)cc4c-3n[nH]c2N)cc1 | 88.5% | 56.3% | 63 µM | 7.1% | 1.77 µg/mL (≈ 4.64 µM) | 79 µM | – | –
CC(C)c1ccc(-c2c(O)nnc3c4ccccc4n(C)c23)cc1 | 0% | – | – | – | – | – | – | –
Cc1ccc2c(c1)c1nnc(N)c(-c3ccc(C(C)C)cc3)c1n2C | 40.5% | 0% | – | 0% | – | – | – | –
CCCn1c2ccccc2c2nnc(N)c(-c3ccc(C(C)C)cc3)c21 | 20% | 0% | – | 0% | – | – | – | –
Cn1c2ccccc2c2nnc(N)c(-c3ccccc3F)c21 | 45.3% | 0% | – | 0% | – | 41.6 µM | No inhibition | –
CCn1c2ccccc2c2nnc(N)c(-c3ccc(C(C)C)cc3)c21 | 94.3% | 10.5% | 100 µM | 0% | 10.5 µg/mL (≈ 31.7 µM) | 15.8 µM | – | –
Cc1ccc(-c2c(N)nnc3c4ccccc4n(C)c23)cc1 | 62.3% | 0% | – | 0% | – | – | – | –
Cn1c2ccccc2c2nnc(N)c(-c3cccc(Br)c3)c21 | 60.1% | 0% | 63.1 µM | 0% | – | 100 µM | – | –
CC(C)c1ccc(-c2c(N3C(=O)c4ccccc4C3=O)nnc3c4ccccc4n(C)c23)cc1 | 0% | – | – | – | – | – | – | –
Cc1ccc(-c2c3nc4ccccc4c-3n[nH]c2N)cc1 | 40.5% | 0% | 31.6 µM | 0% | 16.5 µg/mL (≈ 60.1 µM) | 158 µM | – | –
Cn1c2ccccc2c2nnc(O)c(-c3ccccc3)c21 | 0% | – | – | – | – | – | – | –
CCn1c2ccccc2c2nnc(N)c(-c3ccccc3)c21 | 40.3% | 0% | – | 0% | – | 72 µM | No inhibition | –

Compound | inhibition at 20 µg/mL [1] | inhibition at 2 µg/mL [2] | IC50 [3] | inhibition at 0.2 µg/mL [4] | MIC50 [5] | IC50 [6] | IC50 [7] | IC50 [8]
Oc1[nH]nc2c3ccccc3nc-2c1-c1ccccc1 | 0% | – | – | – | – | – | – | –
CCn1c2ccccc2c2nnc(N)c(-c3ccc(C)cc3)c21 | 30.1% | 0% | – | 0% | – | 11 µM | No inhibition | –
Nc1nnc2c3ccccc3n(Cc3ccccc3)c2c1-c1ccccc1 | 20.7% | 0% | – | 0% | – | – | – | –
Nc1[nH]nc2c3ccccc3nc-2c1-c1ccccc1Cl | 35% | 0% | 316 µM | 0% | – | – | – | No inhibition
Nc1[nH]nc2c3ccccc3nc-2c1-c1ccccc1F | 40.3% | 0% | 631 µM | 0% | – | – | – | No inhibition
COc1ccc(-c2c3nc4ccccc4c-3n[nH]c2N)cc1 | 30.2% | 0% | – | 0% | 14.9 µg/mL (≈ 51.2 µM) | – | – | –
Cn1c2ccccc2c2nnc(NC=O)c(-c3ccccc3)c21 | 0% | – | – | – | – | – | – | –
Nc1nnc2c3ccccc3n(Cc3ccccc3)c2c1-c1ccccc1Cl | 50.8% | 0% | 17.8 µM | 0% | – | 35.4 µM | – | –
Nc1[nH]nc2c3ccccc3nc-2c1-c1ccc(F)cc1 | 35.1% | 0% | – | 0% | – | – | No inhibition | No inhibition
CC(C)c1ccc(-c2c(N)nnc3c4ccccc4n(CCN(C)C)c23)cc1 | 20.4% | 0% | 1000 µM | 0% | – | – | – | No inhibition
Cn1c2ccc(Br)cc2c2nnc(N)c(-c3ccccc3)c21 | 54.2% | 0% | – | 0% | – | – | – | –
CN(C)c1ccc(-c2c3nc4ccccc4c-3n[nH]c2N)cc1 | 66% | 10% | 79.4 µM | 5.2% | – | ~1000 µM | – | –
CCn1c2ccccc2c2nnc(N)c(-c3ccccc3Cl)c21 | 15.9% | 0% | ~1000 µM | 0% | – | ~1000 µM | – | –
Cn1c2ccccc2c2nnc(N)c(-c3ccccc3Cl)c21 | 3.1% | 0% | ~1000 µM | 0% | – | ~1000 µM | – | –
Nc1[nH]nc2c3cc(Br)ccc3nc-2c1-c1ccccc1 | 91.4% | 44.3% | 63.1 µM | 9.2% | 4.17 µg/mL (≈ 12.3 µM) | 25.1 µM | – | –
Nc1nnc2c([nH]c3ccccc32)c1-c1ccccc1 | 28.5% | 25.5% | – | 2.3% | – | – | No inhibition | No inhibition
NNC(=O)c1ccncc1 [ISONIAZID] | 68.7% | 59.1% | – | 49.7% | 0.25 µg/mL (≈ 1.82 µM) | – | – | –
CO[C@H]1/C=C/O[C@@]2(C)Oc3c(C)c(O)c4c(O)c(c(/C=N/N5CCN(C)CC5)c(O)c4c3C2=O)NC(=O)/C(C)=C\C=C\[C@H](C)[C@H](O)[C@@H](C)[C@@H](O)[C@@H](C)[C@H](OC(C)=O)[C@@H]1C [RIFAMPIN] | 94.3% | 91.7% | – | 54.8% | 0.1 µg/mL (≈ 0.122 µM) | – | – | –
